In one experiment the test system is Entamoeba histolytica. The experiment is described as follows: Antiparasitic activity against Entamoeba histolytica HM-1:IMSS trophozoites after 24 to 48 hrs by CellTiter-Glo luminescent cell viability assay. The experiment is classed as functional, organism-based. An outline of the steps:
(§1)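 Axenic trophozoites were kept in TYI-S-33 with penicillin (100 U/mL) and streptomycin (100 µg/mL) and harvested in log phase. 5000 parasites per well were exposed to a final 8-point two-fold series of 0.39–50 µM, from 10 mM DMSO stocks. Plates were incubated 24–48 h at 37 °C under anaerobic conditions. ATP luminescence viability was read in triplicate. Percent inhibition is given at the highest concentration tested.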
On the technique in general: In ATP-based viability assays light output follows the ATP content of the culture.

The subject of a further experiment is Giardia intestinalis. Description: Antiparasitic activity against Giardia lamblia WB trophozoites assessed as inhibition of parasitic growth at 50 uM after 24 to 48 hrs by CellTiter-Glo luminescent cell viability assay relative to control. Conditions: Giardia duodenalis, read-out: GI. The experiment is classed as functional. In outline: as §1
For experiment [1], the system named is Trypanosoma brucei brucei. The experiment is described as follows: Antiparasitic activity against bloodstream form of Trypanosoma brucei brucei strain 427 assessed as inhibition of parasitic growth at 40 uM after 48 hrs by resazurin dye-based assay relative to control. The experiment is classed as functional. Conditions: strain 427, 48 h, read-out: GI.
Experiment [2] has as its system Mycobacterium tuberculosis. Description: Antibacterial activity against non-replicating Mycobacterium tuberculosis H37Rv after 5 days under hypoxic condition by resazurin dye-based fluorescence assay. The experiment is classed as functional. Conditions: 120 h. An outline of the steps:
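Same H37Rv inoculum (OD600 0.001, ~2 x 10^4 CFU/mL) in 7H9S with serially diluted compound. Plates held 5 days at 0.1% oxygen, then resazurin plus Tween-80 added.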

pIC50: −log10 of the molar value.

As to `Cc1cn2cc([N+](=O)[O-])nc2c(OCCO)n1`, the pIC50 in the experiment on Entamoeba histolytica (read-out: IC50) was below 4.30. For the same molecule, in the experiment with Entamoeba histolytica (read-out: pIC50 (converted)), the IC50 is above 50.1 µM. The inhibition of growth at 50 µM with Giardia intestinalis was 80%. For the same molecule, the inhibition of growth at 40 µM in experiment [1] was found to be 56%. In experiment [2], this molecule gave an MIC above 32 µg/mL.

What is called pIC50 is the negative decadic logarithm of the IC50, by convention in mol/L. A word on the MIC: it is the lowest concentration found to suppress growth. Low values mean greater potency, high ones weaker potency.

The values are drawn from ChEMBL document CHEMBL4382237, “Design, Synthesis, and Biological Evaluation of 2-Nitroimidazopyrazin-one/-es with Antitubercular and Antiparasitic Activity” (J Med Chem, 2018).
